ChEMBL document CHEMBL2062369, “¹²⁵I-radiolabeled morpholine-containing arginine-glycine-aspartate (RGD) ligand of αvβ₃ integrin as a molecular imaging probe for angiogenesis” (J Med Chem, 2012)
pIC50: −log10 of the molar value. Calls of active or inactive are those of the source. No cut-off for these calls is given here.

Key:
[1] = system: Thyroid gland; test: Biodistribution in non tumor bearing iv dosed mouse thyroid after 24 hrs by micro SPECT-CT analysis; type: ADME, organism-based; conditions: in vivo
[2] = Drug uptake in human A375M cells xenografted in SCID mouse tumor at 250 uCi, iv after 40 mins by micro SPECT-CT analysis; type: ADME, organism-based, Neoplasm; conditions: in vivo
Outline: (§1)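 SCID bg/bg mice bore s.c. shoulder grafts of 1 × 10⁶ A375 M cells plus 0.5 × 10⁶ TGFβ-activated HDF in PBS/Matrigel 1:1. Under anesthesia on a 37 °C bed, mice received 7–10 MBq tracer in 200 μL saline via tail vein. CT was acquired at 30 min, then SPECT from 40 min pi (20–36 keV window). Displacement runs got cold compound (18 mg/kg) 10 min before tracer. Tumor ROI was normalized to contralateral muscle as (TA−BA)/BA.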

[3] = system: Kidney; test: Biodistribution in non tumor bearing iv dosed mouse kidney after 120 mins by micro SPECT-CT analysis; type: ADME, organism-based; conditions: in vivo, 2 h
[4] = Drug uptake in human A375M cells xenografted in mouse tumor at 250 uCi, iv after 40 mins by micro SPECT-CT analysis in presence of c[RGD-(3'I-y)-(3R)-carboxymorpholine]; type: ADME, organism-based, Neoplasm; conditions: in vivo; outline: as §1
[5] = system: Mus musculus; test: Biodistribution in non tumor bearing iv dosed mouse gallbladder after 120 mins by micro SPECT-CT analysis; type: ADME, organism-based, Gall bladder; conditions: in vivo, 2 h
[6] = system: Spleen; test: Biodistribution in non tumor bearing iv dosed mouse spleen after 1 to 24 hrs by micro SPECT-CT analysis; type: ADME, organism-based; conditions: in vivo
[7] = biological target: T1, Integrin alpha-V/beta-3 (Homo sapiens, UniProt P05106+P06756); test: Inhibition of integrin alphavbeta3 expressing human A375M cell adhesion to vitronectin at 0.1 to 10 uM after 30 mins by crystal violet staining method in presence of 2 mmol/L of MnCl2; type: protein-complex assay
Outline: (§2)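 Wells coated overnight at 4 °C with fibronectin (1 μg/mL) or vitronectin (10 μg/mL), blocked with 1% BSA/PBS 1 h at 37 °C. Cells in serum-free medium were preincubated with ligand (final 0.1, 1 or 10 μM) 30 min at 37 °C, then seeded at 4–5 × 10⁴/well for 2 h at 37 °C. HUVEC were IL-1β (400 U/mL)-stimulated; melanoma runs included 2 mmol/L MnCl₂. Adherent cells were stained with crystal violet, read at 540 nm, triplicate, ≥3 repeats.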

[8] = system: HUVEC; test: Antiangiogenic activity against HUVEC seeded on matrigel layer assessed as inhibition of capillary like tube formation at 0.01 uM to 10 uM after 16 to 18 hrs by microscopic analysis; type: functional, cell-based; conditions: Homo sapiens
[9] = system: HUVEC; test: Inhibition of IL-1beta-induced alphaV, beta3, beta5, alpha5, beta1, and alphavbeta3 expressing HUVEC adhesion to vitronectin at 0.1 to 10 uM after 30 mins by crystal violet staining method; type: functional, cell-based; conditions: Homo sapiens; outline: as §2
[10] = system: HUVEC; test: Inhibition of IL-1beta-induced alphav, beta3, beta5, alpha5, beta1 and alphavbeta3 expressing HUVEC adhesion to fibronectin at 0.1 to 10 uM after 30 mins by crystal violet staining method; type: functional, cell-based; conditions: Homo sapiens; outline: as §2
[11] = biological target: T1, Integrin alpha-V/beta-3; test: Inhibition of integrin alphaVbeta3 expressing human A375M cell adhesion to fibronectin at 0.1 to 10 uM after 30 mins by crystal violet staining method in presence of 2 mmol/L of MnCl2; type: protein-complex assay; outline: as §2
[12] = system: HDF; test: Inhibition of HDF adhesion to vitronectin at 0.1 to 10 uM after 30 mins by crystal violet staining method; type: functional; conditions: Homo sapiens; outline: as §2
[13] = system: HDF; test: Inhibition of HDF adhesion to fibronectin at 0.1 to 10 uM after 30 mins by crystal violet staining method; type: functional; conditions: Homo sapiens; outline: as §2
[14] = biological target: T1, Integrin alpha-V/beta-3; test: Displacement of [125I] echistatin from alphaVbeta3 integrin isolated from human placenta after 3 hrs by liquid scintillation counter
Target sequence in this assay (P05106 27-788 limits assumed): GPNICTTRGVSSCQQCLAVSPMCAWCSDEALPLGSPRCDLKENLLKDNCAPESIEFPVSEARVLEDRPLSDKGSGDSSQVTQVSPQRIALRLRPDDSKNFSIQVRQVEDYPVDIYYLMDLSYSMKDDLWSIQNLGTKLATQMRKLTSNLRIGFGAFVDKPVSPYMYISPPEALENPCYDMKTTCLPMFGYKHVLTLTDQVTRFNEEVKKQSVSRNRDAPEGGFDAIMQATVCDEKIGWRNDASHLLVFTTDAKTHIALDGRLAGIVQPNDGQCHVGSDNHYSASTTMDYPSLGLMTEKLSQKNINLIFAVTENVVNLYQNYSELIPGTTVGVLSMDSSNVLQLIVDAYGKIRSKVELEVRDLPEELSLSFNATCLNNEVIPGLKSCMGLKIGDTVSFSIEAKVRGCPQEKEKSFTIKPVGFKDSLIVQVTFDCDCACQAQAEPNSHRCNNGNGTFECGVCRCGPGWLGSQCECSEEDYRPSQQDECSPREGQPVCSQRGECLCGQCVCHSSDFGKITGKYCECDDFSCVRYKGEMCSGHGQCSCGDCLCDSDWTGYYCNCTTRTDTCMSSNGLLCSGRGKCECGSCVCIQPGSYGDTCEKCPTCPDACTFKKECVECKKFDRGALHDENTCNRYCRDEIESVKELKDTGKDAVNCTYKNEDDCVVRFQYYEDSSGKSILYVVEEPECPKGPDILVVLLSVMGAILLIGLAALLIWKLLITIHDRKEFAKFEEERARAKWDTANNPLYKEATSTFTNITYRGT
Target sequence in this assay (P06756 31-889 limits assumed): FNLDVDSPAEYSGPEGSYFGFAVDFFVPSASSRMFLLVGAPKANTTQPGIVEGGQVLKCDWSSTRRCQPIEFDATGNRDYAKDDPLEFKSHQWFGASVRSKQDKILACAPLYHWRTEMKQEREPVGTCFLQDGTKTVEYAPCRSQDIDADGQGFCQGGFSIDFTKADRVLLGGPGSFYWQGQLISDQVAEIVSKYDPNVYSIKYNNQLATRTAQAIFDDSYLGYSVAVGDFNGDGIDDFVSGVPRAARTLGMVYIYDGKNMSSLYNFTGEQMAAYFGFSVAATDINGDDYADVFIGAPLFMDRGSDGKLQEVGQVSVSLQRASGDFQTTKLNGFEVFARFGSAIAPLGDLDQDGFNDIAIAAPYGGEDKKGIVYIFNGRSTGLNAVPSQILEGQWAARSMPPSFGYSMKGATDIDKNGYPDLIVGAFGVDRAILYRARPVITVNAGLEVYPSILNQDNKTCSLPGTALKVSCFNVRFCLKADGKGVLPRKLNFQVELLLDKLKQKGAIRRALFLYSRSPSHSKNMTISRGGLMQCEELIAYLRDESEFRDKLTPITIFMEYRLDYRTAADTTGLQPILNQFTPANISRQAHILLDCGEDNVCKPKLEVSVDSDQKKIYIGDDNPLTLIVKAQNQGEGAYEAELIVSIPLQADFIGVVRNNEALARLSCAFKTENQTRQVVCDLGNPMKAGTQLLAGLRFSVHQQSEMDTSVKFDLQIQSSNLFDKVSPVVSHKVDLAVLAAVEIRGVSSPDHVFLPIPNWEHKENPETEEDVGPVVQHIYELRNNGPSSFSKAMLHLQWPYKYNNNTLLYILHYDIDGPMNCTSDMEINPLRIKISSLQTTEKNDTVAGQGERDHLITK
Target sequence in this assay (P06756 891-1048 limits assumed): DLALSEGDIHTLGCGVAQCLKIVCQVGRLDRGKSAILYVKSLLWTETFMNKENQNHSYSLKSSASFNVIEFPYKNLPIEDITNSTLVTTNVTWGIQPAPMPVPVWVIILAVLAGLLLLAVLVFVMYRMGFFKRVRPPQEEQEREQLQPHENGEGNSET

Drug uptake [1]	Drug uptake [2]	Drug uptake [3]	Drug uptake [4]	Drug uptake [5]	Drug uptake [6]	inhibition [7]	inhibition [11]	pIC50 [14]	Structure (SMILES)	inhibition [8]	inhibition [9]	inhibition [10]	inhibition [12]	inhibition [13]
Active	Active	Active	Active	Active	Active				N=C(N)NCCC[C@@H]1NC(=O)[C@H]2COCCN2C(=O)[C@@H](Cc2ccc(O)c([125I])c2)NC(=O)[C@H](CC(=O)O)NC(=O)CNC1=O					
						Active	Active		N=C(N)NCCC[C@@H]1NC(=O)[C@H]2COCCN2C(=O)[C@@H](Cc2ccccc2)NC(=O)[C@H](CC(=O)O)NC(=O)CNC1=O	inactive	Active	Active	Active	Active
						Active	Active		N=C(N)NCCC[C@@H]1NC(=O)[C@H]2COCCN2C(=O)[C@@H](Cc2ccc(O)cc2)NC(=O)[C@H](CC(=O)O)NC(=O)CNC1=O	inactive	Active	Active	Active	Active
						Active	Active	7.32	N=C(N)NCCC[C@@H]1NC(=O)[C@H]2COCCN2C(=O)[C@@H](Cc2ccc(O)c(I)c2)NC(=O)[C@H](CC(=O)O)NC(=O)CNC1=O	inactive	Active	Active	Active	Active
